SMILES strings stand for the structures. Bounds are passed on as bounds.

The values below come from ChEMBL document CHEMBL1132410, “5-Chloro-N-(4-methoxy-3-piperazin-1-yl- phenyl)-3-methyl-2-benzothiophenesulfon- amide (SB-271046): a potent, selective, and orally bioavailable 5-HT6 receptor antagonist” (J Med Chem, 1999).

The target in test [1] is 5-hydroxytryptamine receptor 6 (Homo sapiens, UniProt P50406). The test can be described thus: Binding affinity against human cloned 5-hydroxytryptamine 6 receptor in HeLa cells using [3H]LSD. Format: cell-based. In a few lines: (§1)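 Radioligand binding at human cloned receptors; cell hosts and radioligands as listed per line: 5-HT1A, 5-HT2A, 5-HT2B, 5-HT2C and 5-HT7 in HEK 293 cells; 5-HT1B, 5-HT1D, 5-HT1E, 5-HT1F, D2 and D3 in CHO cells; 5-HT6 in HeLa cells. Values are the mean of at least two determinations, each within 0.2 log unit of the mean.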

The next test is filed under the species Homo sapiens. The test can be described thus: Selectivity for 5-HT6 receptors with respect to the 5-HT1A, 5-HT1B, 5-HT1D, 5-HT1E, 5-HT1F, 5-HT2A, 5-HT2B, 5-HT2C, 5-HT4, 5-HT7, Alpha-1B, D2, D3 receptors.
Test [2] deals with T1, 5-hydroxytryptamine receptor 1A (Homo sapiens, UniProt P08908).
T1 sequence (P08908 whole entry): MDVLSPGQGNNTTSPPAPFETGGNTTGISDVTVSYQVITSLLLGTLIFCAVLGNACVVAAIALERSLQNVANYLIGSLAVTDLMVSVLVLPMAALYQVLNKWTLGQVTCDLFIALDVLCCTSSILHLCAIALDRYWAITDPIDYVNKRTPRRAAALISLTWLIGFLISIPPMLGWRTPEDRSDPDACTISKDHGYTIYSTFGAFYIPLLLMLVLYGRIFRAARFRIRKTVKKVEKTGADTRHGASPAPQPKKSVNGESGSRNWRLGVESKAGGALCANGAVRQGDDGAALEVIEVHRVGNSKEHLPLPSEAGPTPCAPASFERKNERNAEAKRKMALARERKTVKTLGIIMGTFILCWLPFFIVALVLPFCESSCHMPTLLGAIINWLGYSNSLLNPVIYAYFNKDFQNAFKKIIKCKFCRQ
The test can be described thus: Compound was tested for its binding affinity against 5-hydroxytryptamine 1A receptor in human cloned receptors in HEK 293 cells using [3H]8-OH-DPAT. The format is cell-based, HEK293. In a few lines: as §1

In test [3] the target is 5-hydroxytryptamine receptor 1B (Homo sapiens, UniProt P28222). The test can be described thus: Compound was tested for its binding affinity against human cloned 5-hydroxytryptamine 1B receptor in CHO cells using [3H]5-HT. The format is cell-based. In a few lines: as §1
Test [4] addresses 5-hydroxytryptamine receptor 1D (Homo sapiens, UniProt P28221). The test can be described thus: Compound was tested for its binding affinity against human cloned 5-hydroxytryptamine 1D receptor in CHO cells using [3H]5-HT. Format: cell-based. In a few lines:
as §1

In test [5] the target is 5-hydroxytryptamine receptor 1E (Homo sapiens, UniProt P28566). The test can be described thus: Compound was tested for its binding affinity against cloned human 5-hydroxytryptamine 1E receptor in CHO cells using [3H]-5-HT. The format is cell-based. In a few lines:
as §1

Test [6] deals with 5-hydroxytryptamine receptor 2A (Homo sapiens, UniProt P28223). The test can be described thus: Compound was tested for its binding affinity against 5-hydroxytryptamine 2A receptor in human cloned receptors in HEK 293 cells using [3H]ketanserin. Format: cell-based, HEK293. In a few lines:
as §1

For test [7], the target named is T2, 5-hydroxytryptamine receptor 1F (Homo sapiens, UniProt P30939).
T2 sequence (P30939 whole entry): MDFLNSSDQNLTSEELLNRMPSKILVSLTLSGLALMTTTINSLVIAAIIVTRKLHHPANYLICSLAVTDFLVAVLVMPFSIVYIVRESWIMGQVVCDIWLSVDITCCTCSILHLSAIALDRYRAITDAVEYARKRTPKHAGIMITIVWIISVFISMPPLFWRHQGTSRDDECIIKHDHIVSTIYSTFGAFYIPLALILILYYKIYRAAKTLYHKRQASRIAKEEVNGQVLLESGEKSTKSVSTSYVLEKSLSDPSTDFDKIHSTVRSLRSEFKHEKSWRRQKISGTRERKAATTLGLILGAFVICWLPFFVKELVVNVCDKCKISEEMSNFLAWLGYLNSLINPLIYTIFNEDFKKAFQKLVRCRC
The test can be described thus: Compound was tested for its binding affinity against 5-hydroxytryptamine 1F receptor in human cloned receptors in CHO cells using [3H]5-HT. Format: cell-based. In a few lines:
as §1

In test [8] the target is 5-hydroxytryptamine receptor 2B (Homo sapiens, UniProt P41595). The test can be described thus: Compound was tested for its binding affinity against cloned human 5-hydroxytryptamine 2B receptor in HEK 293 cells using [3H]5-HT. The format is cell-based, HEK293. In a few lines: as §1
Test [9] has as its target 5-hydroxytryptamine receptor 4 (Homo sapiens, UniProt Q13639). The test can be described thus: Compound was tested for its binding affinity against 5-hydroxytryptamine 4 receptor.
The target in test [10] is 5-hydroxytryptamine receptor 7 (Homo sapiens, UniProt P34969). The test can be described thus: Compound was tested for its binding affinity against human cloned 5-hydroxytryptamine 7 receptor in HEK 293 cells using [3H]5-CT. The format is cell-based, HEK293. In a few lines:
as §1

Test [11] addresses T3, Alpha-1B adrenergic receptor (Homo sapiens, UniProt P35368).
T3 sequence (P35368 whole entry): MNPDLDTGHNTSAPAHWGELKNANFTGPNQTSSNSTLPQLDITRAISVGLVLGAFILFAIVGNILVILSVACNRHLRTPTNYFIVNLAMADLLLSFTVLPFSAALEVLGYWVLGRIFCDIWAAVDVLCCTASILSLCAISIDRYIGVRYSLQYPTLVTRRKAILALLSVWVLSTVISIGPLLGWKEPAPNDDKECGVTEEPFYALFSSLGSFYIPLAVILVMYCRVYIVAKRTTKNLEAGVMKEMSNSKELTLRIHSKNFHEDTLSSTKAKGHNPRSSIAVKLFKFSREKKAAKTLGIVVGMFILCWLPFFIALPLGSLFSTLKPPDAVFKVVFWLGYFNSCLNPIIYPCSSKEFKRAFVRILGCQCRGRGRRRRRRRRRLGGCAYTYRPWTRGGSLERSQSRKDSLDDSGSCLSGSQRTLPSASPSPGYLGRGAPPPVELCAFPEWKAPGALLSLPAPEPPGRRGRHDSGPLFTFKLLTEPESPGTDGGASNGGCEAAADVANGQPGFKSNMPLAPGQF
The test can be described thus: Compound was tested for its binding affinity against adrenergic Alpha-1B adrenergic receptor.

For another test, the target named is T4, Cytochrome P450 1A2 (Homo sapiens, UniProt P05177).
T4 sequence (P05177 whole entry): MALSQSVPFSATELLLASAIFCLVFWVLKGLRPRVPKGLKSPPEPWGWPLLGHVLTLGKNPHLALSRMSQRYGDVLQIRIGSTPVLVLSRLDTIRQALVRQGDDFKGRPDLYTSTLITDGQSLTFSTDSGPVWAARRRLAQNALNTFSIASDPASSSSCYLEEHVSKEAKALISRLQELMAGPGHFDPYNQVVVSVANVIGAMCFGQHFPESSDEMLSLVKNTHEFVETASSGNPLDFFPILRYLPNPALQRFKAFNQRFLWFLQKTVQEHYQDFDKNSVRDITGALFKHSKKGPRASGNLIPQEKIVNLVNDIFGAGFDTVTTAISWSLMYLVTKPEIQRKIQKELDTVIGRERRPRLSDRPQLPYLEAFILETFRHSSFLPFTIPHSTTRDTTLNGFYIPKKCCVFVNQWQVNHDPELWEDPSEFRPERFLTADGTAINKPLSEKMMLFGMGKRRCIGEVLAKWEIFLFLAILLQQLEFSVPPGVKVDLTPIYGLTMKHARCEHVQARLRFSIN
The test can be described thus: Inhibition of human cytochrome P450 1A2 activity as caffeine N3 demethylation (500 uM). The format is ADME. In a few lines:
(§2)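 Heterologously expressed human CYP isoforms in isoform-selective assays, with substrate at its Km. CYP1A2: caffeine N3-demethylation (500 μM). CYP2C9: tolbutamide methylhydroxylation (100 μM). CYP2C19: S-mephenytoin 4-hydroxylation (100 μM). CYP2D6: bufuralol 1'-hydroxylation (10 μM). CYP3A4: total cyclosporin oxidation (1 μM). IC50 is the mean of duplicate determinations, agreeing within 10%.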

A further test addresses Cytochrome P450 2C19 (Homo sapiens, UniProt P33261). The test can be described thus: Inhibition of human cytochrome P450 2C19 as S-mephenytoin-4-hydroxylation (100 uM). Format: ADME. In a few lines: as §2
A further test addresses Cytochrome P450 2C9 (Homo sapiens, UniProt P11712). The test can be described thus: Inhibitory potential of human cytochrome P450 2C9 as Tolbutamide methylhydroxylation (100 uM). Format: ADME. In a few lines: as §2
In another test the target is Cytochrome P450 2D6 (Homo sapiens, UniProt P10635). The test can be described thus: Inhibition of human cytochrome P450 2D6 as bufuralol 1''-hydroxylation (10 uM). Format: ADME. In a few lines:
as §2

In a further test the target is Cytochrome P450 3A4 (Homo sapiens, UniProt P08684). The test can be described thus: Inhibition of human cytochrome P450 3A4 as total cyclosporin oxidation (1 uM). The format is ADME. In a few lines: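 Heterologously expressed human CYP isoforms in isoform-selective assays, with substrate at its Km. CYP1A2: caffeine N3-demethylation (500 μM). CYP2C9: tolbutamide methylhydroxylation (100 μM). CYP2C19: S-mephenytoin 4-hydroxylation (100 μM). CYP2D6: bufuralol 1'-hydroxylation (10 μM). CYP3A4: total cyclosporin oxidation (1 μM).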

In another test the target is D(3) dopamine receptor (Homo sapiens, UniProt P35462). The test can be described thus: Compound was tested for its binding affinity against Dopamine receptor D3 in human cloned receptors in CHO cells using [125 I]iodosulpride. The format is cell-based. In a few lines: as §1
The target of another test is D(2) dopamine receptor (Homo sapiens, UniProt P14416). The test can be described thus: Compound was tested for its binding affinity against Dopamine receptor D2 in human cloned receptors in CHO cells using [125 I]iodosulpride. Format: cell-based. In a few lines: as §1
Test [12] addresses T5, 5-hydroxytryptamine receptor 2C (Homo sapiens, UniProt P28335).
T5 sequence (P28335 whole entry): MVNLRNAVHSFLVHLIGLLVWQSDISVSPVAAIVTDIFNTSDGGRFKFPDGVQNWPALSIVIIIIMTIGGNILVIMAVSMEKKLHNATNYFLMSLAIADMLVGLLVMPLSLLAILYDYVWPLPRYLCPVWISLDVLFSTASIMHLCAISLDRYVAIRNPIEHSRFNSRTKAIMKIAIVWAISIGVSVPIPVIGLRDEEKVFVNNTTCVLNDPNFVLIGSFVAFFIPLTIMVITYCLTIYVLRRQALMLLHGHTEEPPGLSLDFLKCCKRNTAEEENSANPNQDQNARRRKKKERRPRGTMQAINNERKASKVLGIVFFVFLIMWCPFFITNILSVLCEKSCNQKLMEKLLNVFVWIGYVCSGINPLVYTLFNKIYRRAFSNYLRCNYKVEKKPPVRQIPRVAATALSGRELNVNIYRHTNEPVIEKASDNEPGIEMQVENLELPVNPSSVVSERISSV
The test can be described thus: Compound was tested for its binding affinity against human cloned 5-hydroxytryptamine 2C receptor in HEK 293 cells using [3H]mesulergine. Format: cell-based, HEK293. In a few lines:
as §1

5-hydroxytryptamine receptor 6, sequence (P50406 whole entry): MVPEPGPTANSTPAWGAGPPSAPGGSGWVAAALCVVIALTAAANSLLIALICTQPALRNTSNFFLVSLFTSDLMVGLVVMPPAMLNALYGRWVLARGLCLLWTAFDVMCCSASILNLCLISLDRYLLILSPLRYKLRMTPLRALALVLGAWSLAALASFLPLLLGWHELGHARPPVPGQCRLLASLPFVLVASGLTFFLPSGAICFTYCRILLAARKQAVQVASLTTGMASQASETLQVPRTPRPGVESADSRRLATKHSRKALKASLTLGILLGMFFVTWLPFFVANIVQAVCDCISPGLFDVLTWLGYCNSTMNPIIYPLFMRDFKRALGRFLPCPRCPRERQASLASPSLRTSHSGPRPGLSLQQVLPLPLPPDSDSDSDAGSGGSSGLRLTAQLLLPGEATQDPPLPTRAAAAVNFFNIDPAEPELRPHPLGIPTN
Cytochrome P450 3A4, sequence (P08684 whole entry, canonical isoform): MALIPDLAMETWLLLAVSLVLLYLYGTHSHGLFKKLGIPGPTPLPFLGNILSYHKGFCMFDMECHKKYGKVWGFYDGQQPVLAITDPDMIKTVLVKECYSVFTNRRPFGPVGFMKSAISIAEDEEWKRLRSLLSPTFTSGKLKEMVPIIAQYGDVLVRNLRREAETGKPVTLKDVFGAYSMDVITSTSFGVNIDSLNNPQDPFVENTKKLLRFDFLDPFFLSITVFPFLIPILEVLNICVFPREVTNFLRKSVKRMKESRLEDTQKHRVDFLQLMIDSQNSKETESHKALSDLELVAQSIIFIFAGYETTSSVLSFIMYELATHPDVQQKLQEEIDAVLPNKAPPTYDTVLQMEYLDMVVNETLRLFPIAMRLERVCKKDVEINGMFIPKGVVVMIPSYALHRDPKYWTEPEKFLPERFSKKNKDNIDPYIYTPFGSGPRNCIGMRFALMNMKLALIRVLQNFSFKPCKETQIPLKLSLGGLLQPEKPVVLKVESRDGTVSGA
Cytochrome P450 2D6, sequence (P10635 whole entry): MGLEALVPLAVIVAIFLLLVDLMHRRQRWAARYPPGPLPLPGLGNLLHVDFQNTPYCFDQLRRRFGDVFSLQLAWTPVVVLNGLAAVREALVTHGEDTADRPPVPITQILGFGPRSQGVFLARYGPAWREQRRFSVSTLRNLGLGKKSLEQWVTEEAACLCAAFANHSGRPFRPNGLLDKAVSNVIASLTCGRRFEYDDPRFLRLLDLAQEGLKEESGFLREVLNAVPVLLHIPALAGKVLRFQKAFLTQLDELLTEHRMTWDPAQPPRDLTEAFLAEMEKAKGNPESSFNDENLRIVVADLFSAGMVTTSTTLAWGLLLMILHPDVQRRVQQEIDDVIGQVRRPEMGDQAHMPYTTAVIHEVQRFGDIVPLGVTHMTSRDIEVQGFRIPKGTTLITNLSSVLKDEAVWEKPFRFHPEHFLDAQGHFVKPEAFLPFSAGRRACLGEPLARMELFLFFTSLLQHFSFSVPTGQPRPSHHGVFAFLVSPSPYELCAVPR
D(3) dopamine receptor, sequence (P35462 whole entry): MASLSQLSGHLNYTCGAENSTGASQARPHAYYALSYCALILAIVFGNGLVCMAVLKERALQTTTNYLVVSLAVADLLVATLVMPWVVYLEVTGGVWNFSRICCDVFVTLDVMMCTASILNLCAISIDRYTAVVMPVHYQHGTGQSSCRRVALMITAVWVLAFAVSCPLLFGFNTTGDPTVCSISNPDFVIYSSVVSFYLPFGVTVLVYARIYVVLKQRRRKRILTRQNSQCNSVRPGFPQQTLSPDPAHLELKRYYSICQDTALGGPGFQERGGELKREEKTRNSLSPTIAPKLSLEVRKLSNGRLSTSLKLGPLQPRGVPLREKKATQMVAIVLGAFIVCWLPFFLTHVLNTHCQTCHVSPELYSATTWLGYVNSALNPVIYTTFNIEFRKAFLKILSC
5-hydroxytryptamine receptor 1B, sequence (P28222 whole entry): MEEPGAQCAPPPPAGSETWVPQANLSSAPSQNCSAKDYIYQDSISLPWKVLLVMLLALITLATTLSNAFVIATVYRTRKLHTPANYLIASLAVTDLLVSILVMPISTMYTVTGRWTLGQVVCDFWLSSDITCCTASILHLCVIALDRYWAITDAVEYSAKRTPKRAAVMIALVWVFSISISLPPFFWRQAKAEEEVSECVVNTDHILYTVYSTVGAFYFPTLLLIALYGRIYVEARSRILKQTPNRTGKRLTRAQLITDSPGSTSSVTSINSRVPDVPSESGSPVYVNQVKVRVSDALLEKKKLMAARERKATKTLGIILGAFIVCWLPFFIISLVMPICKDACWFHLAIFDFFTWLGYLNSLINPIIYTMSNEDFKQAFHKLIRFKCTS
5-hydroxytryptamine receptor 2B, sequence (P41595 whole entry): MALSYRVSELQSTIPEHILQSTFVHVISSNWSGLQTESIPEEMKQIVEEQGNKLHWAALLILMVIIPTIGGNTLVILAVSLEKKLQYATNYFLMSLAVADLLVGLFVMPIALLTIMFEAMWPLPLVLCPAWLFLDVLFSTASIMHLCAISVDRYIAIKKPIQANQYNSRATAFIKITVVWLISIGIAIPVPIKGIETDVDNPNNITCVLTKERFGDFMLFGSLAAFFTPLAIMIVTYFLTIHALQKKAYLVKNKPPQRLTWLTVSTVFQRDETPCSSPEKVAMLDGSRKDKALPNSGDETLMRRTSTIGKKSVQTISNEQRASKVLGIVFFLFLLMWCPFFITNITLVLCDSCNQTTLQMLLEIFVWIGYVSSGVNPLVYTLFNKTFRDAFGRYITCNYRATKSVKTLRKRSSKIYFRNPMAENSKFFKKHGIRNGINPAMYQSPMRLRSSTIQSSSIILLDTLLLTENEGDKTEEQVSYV
Cytochrome P450 2C9, sequence (P11712 whole entry): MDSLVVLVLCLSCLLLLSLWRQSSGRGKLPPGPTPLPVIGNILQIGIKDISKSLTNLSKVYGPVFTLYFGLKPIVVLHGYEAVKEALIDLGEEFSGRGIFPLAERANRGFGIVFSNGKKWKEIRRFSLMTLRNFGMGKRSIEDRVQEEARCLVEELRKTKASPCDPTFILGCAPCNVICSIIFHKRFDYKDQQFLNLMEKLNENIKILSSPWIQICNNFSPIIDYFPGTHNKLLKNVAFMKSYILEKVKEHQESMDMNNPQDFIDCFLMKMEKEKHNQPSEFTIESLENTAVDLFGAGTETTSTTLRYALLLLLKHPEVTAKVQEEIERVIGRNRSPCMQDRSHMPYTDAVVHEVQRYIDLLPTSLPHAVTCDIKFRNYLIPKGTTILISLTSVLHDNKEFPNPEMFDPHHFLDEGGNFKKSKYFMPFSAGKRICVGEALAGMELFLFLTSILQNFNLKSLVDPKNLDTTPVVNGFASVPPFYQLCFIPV
5-hydroxytryptamine receptor 2A, sequence (P28223 whole entry): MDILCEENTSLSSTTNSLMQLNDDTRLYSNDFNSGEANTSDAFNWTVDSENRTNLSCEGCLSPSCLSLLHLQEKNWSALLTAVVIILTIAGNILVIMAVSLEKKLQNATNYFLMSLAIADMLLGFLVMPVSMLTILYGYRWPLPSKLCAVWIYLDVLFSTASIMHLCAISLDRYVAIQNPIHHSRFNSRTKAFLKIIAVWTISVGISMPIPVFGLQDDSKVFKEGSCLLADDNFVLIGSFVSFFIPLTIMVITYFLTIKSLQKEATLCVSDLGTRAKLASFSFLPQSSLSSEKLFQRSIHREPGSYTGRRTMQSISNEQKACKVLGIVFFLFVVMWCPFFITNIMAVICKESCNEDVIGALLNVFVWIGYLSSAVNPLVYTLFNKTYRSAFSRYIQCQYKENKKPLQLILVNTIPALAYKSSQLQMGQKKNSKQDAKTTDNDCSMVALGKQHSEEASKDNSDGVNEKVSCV
5-hydroxytryptamine receptor 7, sequence (P34969 whole entry): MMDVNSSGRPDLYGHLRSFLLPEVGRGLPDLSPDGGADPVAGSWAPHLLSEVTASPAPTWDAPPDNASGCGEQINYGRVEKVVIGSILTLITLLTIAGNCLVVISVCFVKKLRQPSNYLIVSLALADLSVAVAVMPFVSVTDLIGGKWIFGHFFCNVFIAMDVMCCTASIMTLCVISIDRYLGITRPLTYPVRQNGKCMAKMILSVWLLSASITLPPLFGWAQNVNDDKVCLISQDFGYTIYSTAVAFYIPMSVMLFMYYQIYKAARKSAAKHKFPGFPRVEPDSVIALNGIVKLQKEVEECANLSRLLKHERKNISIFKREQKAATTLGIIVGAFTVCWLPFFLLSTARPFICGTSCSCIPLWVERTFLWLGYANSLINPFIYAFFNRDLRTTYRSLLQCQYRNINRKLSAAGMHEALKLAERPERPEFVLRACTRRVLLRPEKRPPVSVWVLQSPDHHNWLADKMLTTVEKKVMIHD
Cytochrome P450 2C19, sequence (P33261 whole entry): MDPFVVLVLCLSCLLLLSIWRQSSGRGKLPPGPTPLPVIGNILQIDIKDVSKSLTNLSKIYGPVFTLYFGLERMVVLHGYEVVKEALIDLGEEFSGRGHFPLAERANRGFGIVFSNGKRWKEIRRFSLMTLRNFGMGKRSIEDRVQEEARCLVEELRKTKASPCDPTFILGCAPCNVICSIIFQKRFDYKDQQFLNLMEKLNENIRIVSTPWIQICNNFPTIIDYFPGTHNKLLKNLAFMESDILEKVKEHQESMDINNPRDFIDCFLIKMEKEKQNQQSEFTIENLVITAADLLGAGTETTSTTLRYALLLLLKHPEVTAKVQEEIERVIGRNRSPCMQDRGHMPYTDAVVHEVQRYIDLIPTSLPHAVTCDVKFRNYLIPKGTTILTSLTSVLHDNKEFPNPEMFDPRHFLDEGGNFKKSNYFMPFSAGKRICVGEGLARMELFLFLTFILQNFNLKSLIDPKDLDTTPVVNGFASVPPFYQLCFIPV

What is called Ki is a measure of affinity in units of concentration, obtained from inhibition or displacement. The low end stands for tighter binding, the high end for weaker binding. In test [1], `COc1ccc(NS(=O)(=O)c2cc(I)ccc2C)cc1N1CCN(C)CC1` had a Ki of 1 nM. Besides, the Selectivity in the test listed under Homo sapiens is > 125.
In [1], `COc1ccc(NS(=O)(=O)c2ccc3c(Cl)cccc3c2)cc1N1CCN(C)CC1` gave an inhibition constant (Ki) of 0.794 nM. Moreover, in the test filed under Homo sapiens, the Selectivity is > 250.
For `COc1ccc(NS(=O)(=O)c2cccc(I)c2)cc1N1CCN(C)CC1` the same measures were 0.794 nM and > 200.
As a reminder, the IC50 is the midpoint of a concentration-inhibition curve. With `COc1ccc(NS(=O)(=O)c2ccc(Br)cc2)cc1N1CCN(C)CC1`, the Ki in test [2] was 251 nM; in [3] it was 398 nM; in test [4] it was 251 nM; in [5] it was 1580 nM; in test [6] it was 1260 nM; in test [7], 316 nM. The Ki in [8] was 631 nM; in test [9] it was 2510 nM; in test [10], 2510 nM; in test [1], 5.01 nM; in test [11], 2510 nM; on D(3) dopamine receptor it was 794 nM. Also, the values for the Ki (at D(2) dopamine receptor; in test [12]) were 3980 nM and 1000 nM, respectively. The IC50 on Cytochrome P450 1A2 is 10000 nM; against Cytochrome P450 2C19, 46000 nM; against Cytochrome P450 2C9, > 100000 nM; against Cytochrome P450 2D6, 11000 nM; at Cytochrome P450 3A4 it was 6000 nM.
With `COc1ccc(NS(=O)(=O)c2cccc(C#N)c2)cc1N1CCN(C)CC1`, affinity in test [1] was put at a Ki of 63.1 nM.
Compound `COc1ccc(NS(=O)(=O)c2cn(C)cn2)cc1N1CCN(C)CC1` showed a Ki in [1] of 794 nM.
`COc1ccc(NS(=O)(=O)c2ccccc2)cc1N1CCN(C)CC1` showed an inhibitory constant (Ki) in test [1] of 10 nM. The compound also yielded a Selectivity in the test filed under Homo sapiens of 80.
With `CNc1cc(NS(=O)(=O)c2ccc(N)cc2)nc(NC)n1`, the Ki in test [1] is 50.1 nM.
